The test system of assay [1] is Bcl-2 3256 cells (Bcl-2 dependent).
In assay [2] the test system is Mcl-1 2640 cells (Mcl-1 dependent). Description: BH3 profiling, Mcl-1 2640. The format is cell-based, murine. As to conditions: 5 μM peptide. A digest of the protocol:
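Myc-driven murine leukemia line, Mcl-1 dependent, grown in RPMI 1640 with 10% FBS and […] 2-mercaptoethanol. Permeabilized cells at 2×10^4/well, triplicate wells, exposed to peptides including 5 μM. JC-1 read-out; depolarization expressed as percentage relative to FCCP (full) and DMSO (none). At least three biological replicates.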

The next assay has as its target T1, Bcl-w (residues 1-164) (Homo sapiens, UniProt Q92843).
T1 sequence (Q92843 1-164): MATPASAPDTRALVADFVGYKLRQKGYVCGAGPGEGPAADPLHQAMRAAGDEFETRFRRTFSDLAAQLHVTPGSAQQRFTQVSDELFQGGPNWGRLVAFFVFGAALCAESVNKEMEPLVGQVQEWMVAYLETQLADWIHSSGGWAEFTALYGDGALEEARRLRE
Put plainly: Fluorescence polarization competition binding assay, Bcl-w. The conditions noted are these: four mutations combined. A digest of the protocol: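 E. coli-expressed Bcl-w (residues 1-164), 50 nM final, competed against 10 nM N-terminal fluorescein 18-mer Bim-BH3. Unlabeled peptide serially diluted and premixed with tracer 15 min before protein. Buffer: 20 mM sodium phosphate, 50 mM NaCl, 1 mM EDTA, 0.001% Triton X, 5% DMSO, pH 7.8, 25 °C.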
For orientation: In fluorescence polarisation assays a small probe gives low polarisation when free and higher when bound to something large.

In a further assay the test system is Bcl-xL. Description: Yeast-surface display, dual color fluorescence binding with competitors. Also noted: species or system human. The conditions noted are these: 100-fold excess of each competitor, yeast-displayed peptide. A digest of the protocol:
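Yeast displaying BH3 peptides incubated with 10 nM Bcl-xL plus 1 μM each of Mcl-1, Bfl-1, Bcl-2 and Bcl-w, competitors premixed. Proteins are E. coli-expressed human constructs. Detection uses primary and labeled secondary antibodies: FITC marks peptide expression, APC marks receptor binding. Flow cytometry with 488 and/or 561 nm excitation.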

Assay [3] deals with T2, Bcl-xL (residues 1-209) (Homo sapiens, UniProt Q07817). Description: Fluorescence polarization competition binding assay, Bcl-xL.
A further assay concerns the target Mcl-1 (residues 172-327) (Homo sapiens, UniProt Q07820). Description: Fluorescence polarization binding assay, Mcl-1. The conditions noted are these: FP competition. A digest of the protocol:
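E. coli-expressed Mcl-1 (residues 172-327) in competition FP: 20 mM sodium phosphate, 50 mM NaCl, 1 mM EDTA, 0.001% Triton X, 5% DMSO, pH 7.8, 25 °C. Serially diluted unlabeled peptide plus 10 nM fluorescein tracer, 15 min, then protein. Tracer is 18-mer Bim-BH3 with 50 nM Mcl-1, or 23-mer Hrk-BH3 with 500 nM Mcl-1.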

The target of assay [4] is primary human platelets (Bcl-xL dependent) (Homo sapiens, UniProt Q07817). As to conditions: primary human platelet samples.
The target of assay [5] is T3, Bcl-2 (residues 1-217) (Homo sapiens, UniProt P10415). Put plainly: Fluorescence polarization competition binding assay, Bcl-2. A digest of the protocol: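 Human Bcl-2 (residues 1-217), expressed in E. coli. Buffer: 20 mM sodium phosphate, 50 mM NaCl, 1 mM EDTA, 0.001% Triton X, 5% DMSO, pH 7.8, 25 °C. Competition: test peptide serially diluted, 10 nM fluorescein Bim-BH3 added, 15 min at RT, then 50 nM Bcl-2 (final). Anisotropy read over 2-48 h, then curves fit. Direct: titrated protein, 10 nM probe, read 4-24 h.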

A further assay relates to DHL10 cells. Put plainly: BH3 profiling, DHL10. As to conditions: Bax- and Bak-deleted cell line. The format is cell-based. A digest of the protocol: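 Test peptides (N-acetylated, C-amidated) titrated onto permeabilized Su-DHL10 cells (RPMI 1640, 10% FBS), 2×10^4 cells/well, triplicate wells per concentration. JC-1 fluorescence gives membrane-potential loss, normalized as 1 – [(Dsample–DFCCP)/(DDMSO–DFCCP)] against FCCP and DMSO. EC50 from global fit with linked baselines; at least three biological replicates, 2-3 days of culture apart.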

Assay [6] deals with OCI-Ly1 cells (Bcl-2 dependent) (Homo sapiens, UniProt P10415).
Assay [7] concerns the target T3, Bcl-2 (residues 1-217). Description: fluorescence polarisation.
The target in assay [8] is T2, Bcl-xL (residues 1-209). Description: fluorescence polarisation.
Assay [9] addresses Bcl-xL (residues 1-209) (human, UniProt Q07817-1 1-209). Description: fluorescence polarisation.
Assay [10] deals with Bcl-2 (residues 1-217) (human, UniProt P10415 1-217). Description: fluorescence polarisation.

Where a SMILES comes first, the peptide text is derived from it.

Usually EC50 stands for the concentration giving half of the maximal effect. The term Ki denotes a dissociation constant, usually derived from enzyme kinetics or from competition with a known ligand. Usually Kd stands for a measure of binding affinity in units of concentration. A high value points to a looser complex.

T3 sequence (P10415 1-217): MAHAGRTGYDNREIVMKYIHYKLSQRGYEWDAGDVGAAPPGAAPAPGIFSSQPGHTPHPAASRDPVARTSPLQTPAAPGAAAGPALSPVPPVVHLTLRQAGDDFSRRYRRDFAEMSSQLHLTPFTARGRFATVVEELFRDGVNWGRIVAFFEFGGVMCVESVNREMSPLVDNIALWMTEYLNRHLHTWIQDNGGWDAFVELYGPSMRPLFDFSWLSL
T2 sequence (Q07817 1-209): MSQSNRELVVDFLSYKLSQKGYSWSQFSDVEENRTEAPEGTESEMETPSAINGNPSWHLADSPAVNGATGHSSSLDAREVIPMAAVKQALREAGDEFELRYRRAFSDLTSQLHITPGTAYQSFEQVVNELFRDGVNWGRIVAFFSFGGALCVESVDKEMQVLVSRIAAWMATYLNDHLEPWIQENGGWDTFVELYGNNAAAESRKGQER
Sequence of OCI-Ly1 cells (Bcl-2 dependent) (P10415 whole entry, the tested form may be a part): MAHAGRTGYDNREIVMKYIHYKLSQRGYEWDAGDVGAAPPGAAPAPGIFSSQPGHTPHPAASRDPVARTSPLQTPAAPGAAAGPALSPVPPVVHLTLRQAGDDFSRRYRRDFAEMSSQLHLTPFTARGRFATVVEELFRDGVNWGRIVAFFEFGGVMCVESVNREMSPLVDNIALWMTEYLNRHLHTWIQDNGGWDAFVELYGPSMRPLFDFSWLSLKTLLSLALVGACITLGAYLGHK
Sequence of Bcl-xL (residues 1-209) (human, UniProt Q07817-1 1-209) (Q07817 1-209): as the sequence (Q07817 1-209) above
Sequence of Mcl-1 (residues 172-327) (Q07820 172-327): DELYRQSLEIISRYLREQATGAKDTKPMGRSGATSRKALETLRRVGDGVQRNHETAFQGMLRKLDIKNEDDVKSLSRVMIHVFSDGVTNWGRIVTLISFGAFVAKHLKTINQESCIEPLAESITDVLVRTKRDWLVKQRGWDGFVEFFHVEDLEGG
Sequence of Bcl-2 (residues 1-217) (human, UniProt P10415 1-217) (P10415 1-217): as the sequence (P10415 1-217) above
Sequence of primary human platelets (Bcl-xL dependent) (Q07817 1-209): as the sequence (Q07817 1-209) above

In assay [1], `CC[C@H](C)[C@H](NC(=O)[C@H](CCC(=O)O)NC(=O)[C@H](CCCNC(=N)N)NC(=O)[C@H](C)NC(=O)[C@H](Cc1c[nH]c2ccccc12)NC(=O)[C@H](CCC(N)=O)NC(C)=O)C(=O)NCC(=O)N[C@@H](C)C(=O)N[C@@H](CCC(N)=O)C(=O)N[C@@H](CC(C)C)C(=O)N[C@@H](CCCNC(=N)N)C(=O)N[C@@H](CCCNC(=N)N)C(=O)N[C@@H](CCSC)C(=O)N[C@@H](C)C(=O)N[C@@H](CC(=O)O)C(=O)N[C@@H](CC(=O)O)C(=O)N[C@@H](CC(C)C)C(=O)N[C@@H](CC(N)=O)C(=O)N[C@@H](C)C(=O)N[C@@H](CCC(N)=O)C(=O)N[C@@H](Cc1ccc(O)cc1)C(=O)N[C@@H](CCC(=O)O)C(=O)N[C@@H](CCCNC(=N)N)C(N)=O` [Puma, reference compound] yielded a 50% effective concentration (EC50) of 663 ± 223 nM. Also, the “depolarization in the Mcl-1 dependent line (in words)” value in assay [2] is “strong response”.
As to `CC[C@H](C)[C@H](NC(=O)[C@H](CCC(=O)O)NC(=O)[C@@H]1CCCN1C(=O)[C@H](CCCNC(=N)N)NC(C)=O)C(=O)N[C@@H](Cc1c[nH]c2ccccc12)C(=O)N[C@@H](Cc1ccc(O)cc1)C(=O)N[C@@H](C)C(=O)N[C@@H](CCC(N)=O)C(=O)NCC(=O)N[C@@H](CC(C)C)C(=O)N[C@@H](CCCCN)C(=O)N[C@@H](CCCNC(=N)N)C(=O)N[C@@H](Cc1ccccc1)C(=O)NCC(=O)N[C@@H](CC(=O)O)C(=O)N[C@@H](CCC(=O)O)C(=O)N[C@@H](Cc1ccccc1)C(=O)N[C@@H](CC(N)=O)C(=O)N[C@@H](C)C(=O)N[C@@H](Cc1ccc(O)cc1)C(=O)N[C@@H](Cc1ccc(O)cc1)C(=O)N[C@@H](C)C(=O)N[C@@H](CCCNC(=N)N)C(N)=O` [XXA1] (Ac-RPEIWYAQGLKRFGDEFNAYYAR-NH2), the “weakening of binding to Bcl-w relative to Bim-BH3” value on Bcl-w (residues 1-164) is reported as ~ 150 fold. Further, in the assay on Bcl-xL, the “binding to Bcl-xL in the presence of competitor pro-survival proteins” value is on record as “robust binding”. Also, the Ki at Bcl-xL (residues 1-209) [3] is at most 0.1 nM. In addition, the “affinity for Bcl-xL (in words)” value on Bcl-xL (residues 1-209) [3] (FP competition with fluorescein 18-residue Bim-BH3) is listed as “sub-nanomolar”. The “competition with fluorescently labeled Bim-BH3 for binding to Mcl-1 (in words)” value at Mcl-1 (residues 172-327) is listed as “Neither XXA1 nor XXA1_G2gE could compete”. Besides, the “depolarization of platelets (in words)” value in assay [4] is reported as “potent depolarization”. The dissociation constant (Kd) at Bcl-2 (residues 1-217) [5] was about 17 nM. Further, the concentration giving a half-maximal response (EC50) in assay [1] is 540 ± 183 nM. The “depolarization in the Mcl-1 dependent line (in words)” value in [2] is listed as “low amount of depolarization”. Also, the “non-specific pore forming activities” value with DHL10 cells was “None”.
Consider `CC[C@H](C)[C@H](NC(C)=O)C(=O)N[C@@H](Cc1c[nH]c2ccccc12)C(=O)N[C@@H](Cc1ccc(O)cc1)C(=O)N[C@@H](C)C(=O)N[C@@H](CCC(N)=O)C(=O)NCC(=O)N[C@@H](CC(C)C)C(=O)N[C@@H](CCCCN)C(=O)N[C@@H](CCCNC(=N)N)C(=O)N[C@@H](Cc1ccccc1)C(=O)NCC(=O)N[C@@H](CC(=O)O)C(=O)N[C@@H](CCC(=O)O)C(=O)N[C@@H](Cc1ccccc1)C(=O)N[C@@H](CC(N)=O)C(=O)N[C@@H](C)C(=O)N[C@@H](Cc1ccc(O)cc1)C(=O)N[C@@H](CCCCN)C(N)=O` [Y4eK_18] (Ac-IWYAQGLKRFGDEFNAYK-NH2), for which the “reduction of affinity for Bcl-xL relative to XXA1_Y4eK” value on Bcl-xL (residues 1-209) [3] was ~ 18 fold. The “weaker binding to Bcl-2 than parent XXA1_Y4eK” value at Bcl-2 (residues 1-217) [5] is reported as ~ 5 fold. In addition, in [6], the “weaker response than XXA1_Y4eK” value is 3-4 fold.
As to `CC[C@H](C)[C@H](NC(=O)[C@H](CCC(=O)O)NC(=O)[C@@H]1CCCN1C(=O)[C@H](CCCNC(=N)N)NC(C)=O)C(=O)N[C@@H](Cc1c[nH]c2ccccc12)C(=O)N[C@@H](Cc1ccc(O)cc1)C(=O)N[C@@H](C)C(=O)N[C@@H](CCC(N)=O)C(=O)NCC(=O)N[C@@H](CC(C)C)C(=O)N[C@@H](CCCCN)C(=O)N[C@@H](CCCNC(=N)N)C(=O)N[C@@H](Cc1ccccc1)C(=O)NCC(=O)N[C@@H](CC(=O)O)C(=O)N[C@@H](CCC(=O)O)C(=O)N[C@@H](Cc1ccccc1)C(=O)N[C@@H](CC(N)=O)C(=O)N[C@@H](C)C(=O)N[C@@H](Cc1ccc(O)cc1)C(=O)N[C@@H](CCCCN)C(N)=O` [Y4eK_21] (Ac-RPEIWYAQGLKRFGDEFNAYK-NH2), the inhibition constant (Ki) on Bcl-xL (residues 1-209) [3] was 0.4 nM; at Bcl-2 (residues 1-217) [5] it was 430 nM. On Bcl-2 (residues 1-217) [5] (ratio of FP binding constants), the “specificity for Bcl-xL over Bcl-2” value is listed as ~ 1000 fold. In assay [6], the “weaker response than XXA1_Y4eK” value is reported as 3-4 fold.
Regarding “Bim-BH3 with the point mutation E2gG (peptide)”, the fold weaker binding than Bim-BH3 with Bcl-2 (residues 1-217) [7] amounted to 7 fold. Besides, the Ki with Bcl-xL (residues 1-209) [8] was under 0.1 nM.
In turn, “Bim-BH3 with the point mutation I2dY (peptide)” came in with a fold weaker binding than Bim-BH3 with Bcl-2 (residues 1-217) [7] of 5 fold. The molecule further gave an inhibition constant Ki with Bcl-xL (residues 1-209) [8] of under 0.1 nM.
In the assay with Bcl-xL (residues 1-209) [8], “Bim-BH3 with the point mutation I3dF (peptide)” gave an inhibition constant (Ki) of under 0.1 nM.
Same read-out and setting: next, “Bim-BH3 with the point mutation R3bK (peptide)”: under 0.1 nM; Hrk-BH3, unlabeled 23-residue peptide: 10 nM.
In the case of Puma-BH3, unlabeled 23-residue peptide, the inhibitory constant (Ki) in the assay with Bcl-xL (residues 1-209) [8] amounted to 2 nM. This Ki is about 5-fold lower than that of the molecule before.
Molecule Ac-WAAQRYGRELRRMSDEFVDSFKK-NH2 [Bad-BH3, unlabeled 23-residue peptide] registered an inhibitory constant (Ki) with Bcl-xL (residues 1-209) [9] of at most 0.1 nM.
Take Ac-IWYAQGLKRFGDEFNAYK-NH2 (designed binder) [Y4eK_18]: the “fold weaker binding than XXA1_Y4eK” value with Bcl-2 (residues 1-217) [10] is about 5 fold. This molecule showed a Ki with Bcl-xL (residues 1-209) [9] of about 2 nM.

The values above are taken from article PMC4357494 (Journal of molecular biology, 2014).
